# From PubChem BioAssay
# Compounds with a hit are over-represented: about 2.5% of the library has one in this group of screens.
# ABHD4 inh – ABHD4 (mouse) inhibition, primary FP screen. Q8VD66. purified mABHD4, FP-Rh probe fluorescence polarization. inhibition, % at 8.92 µM. 370,000 compounds, 0.54% hits;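 active = inhibition exceeding the mean over every tested compound plus 3 SD, cut at about 30% in these data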
#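 assay system = mABHD4 protein | compound dosing = single nominal dose of 8.92 µM, 0.89% DMSO final | read-out basis = percent inhibition of probe binding, normalized to plate controls | schedule = Enzyme–compound pre-incubation 45 min, then probe 60 min, both 25 °C | detection = fluorescence polarization, excitation 525 nm, emission 598 nm, BODIPY TMR filters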
# TCR CD3 inh – blocks the human TCR-CD3 interaction. AID 651800. 360,000 compounds, 0.37% hits. TAMRA-labeled TCR probe fluorescence, biochemical. inhibition, % at 9.4 µM; in the data active = inhibition above about 19%;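 also: recombinant mutant TCR 2C K166C tagged with TAMRA read by polarization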
# SIAE inh – blocks human sialic acid acetylesterase | SIAE FP-Rh probe binding, fluorescence polarization | inhibition, % at 9.66 µM | AID 1053197 | 370,000 compounds, 0.69% hits;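 active = inhibition above a cutoff: mean of compounds within the control limits plus 3 SD of those, cut at about 17% in these data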
# HTRA1 inh – inhibitors of human serine peptidase HTRA1; AID 504803; inhibition, % at 5.96 µM; Q92743; recombinant HTRA1, FP-rhodamine activity-based probe, fluorescence polarization; 340,000 compounds, 0.5% hits; in the data active = inhibition above about 36%
# PRMT1 FP inh – PRMT1 (human) inhibition, primary screen; inhibition, % at 2.79 µM; recombinant PRMT1, activity-based probe fluorescence polarization; Q99873; 370,000 compounds, 1.3% hits;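 active = inhibition above about 21% made by adding two undisclosed values, limit read from the data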
# Target sequence (Q99873 whole entry, looked up): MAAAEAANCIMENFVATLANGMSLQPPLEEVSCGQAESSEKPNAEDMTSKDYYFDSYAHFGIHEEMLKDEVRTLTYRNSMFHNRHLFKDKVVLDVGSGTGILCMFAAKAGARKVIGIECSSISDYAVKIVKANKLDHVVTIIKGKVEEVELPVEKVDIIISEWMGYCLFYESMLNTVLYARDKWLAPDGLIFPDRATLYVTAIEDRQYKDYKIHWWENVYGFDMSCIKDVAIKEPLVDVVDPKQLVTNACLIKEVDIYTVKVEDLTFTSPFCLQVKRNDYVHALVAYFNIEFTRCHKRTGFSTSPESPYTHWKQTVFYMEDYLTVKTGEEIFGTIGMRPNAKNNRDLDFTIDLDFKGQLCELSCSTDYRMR
# HTRA1 inh conf – confirmation of human HTRA1 inhibitors; shares compounds with HTRA1 inh; recombinant HTRA1, FP-rhodamine activity-based probe, fluorescence polarization; inhibition, % at 5.96 µM; 1,600 compounds, 66% hits;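 active = mean inhibition over three repeats above a set limit taken from the earlier primary screen, cut at about 37% in these data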;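 also: inhibitors block probe binding so polarization drops and inhibition rises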
# Hits are given with their value; n = inactive; x = not tested or not shown.
SMILES,ABHD4 inh,TCR CD3 inh,SIAE inh,HTRA1 inh,PRMT1 FP inh,HTRA1 inh conf
O=c1cc(-c2ccc(O)cc2)oc2c(-c3c(O)cc(O)c4c(=O)cc(-c5ccc(O)cc5)oc34)c(O)cc(O)c12,n,n,n,53,n,50
CCOC(=O)[C@]12CCCC=C1N(CCCOC)C(=O)[C@@H]2CC(=O)NCC12CC3CC(CC(C3)C1)C2,n,x,n,x,n,x
O=C(CN1CCN(S(=O)(=O)c2ccc(Cl)cc2)CC1)c1ccc(O)c(O)c1,x,x,x,43,x,44
CCN(CC)c1cccc(OC2=NS(=O)(=O)c3ccccc32)c1,88,53,31,46,n,n
C[C@H](O)[C@@H]1CN2CCc3ccc(-c4ccc5c(c4)OCO5)cc3[C@@H]2C[C@@H]1N(C)Cc1cc(Cl)cc(Cl)c1,n,n,n,x,n,x
O=C1c2ccccc2-c2onc3ccc(NCc4ccco4)c1c23,x,x,x,117,x,108
COc1ccccc1Nc1ccc(C(=O)O)cc1[N+](=O)[O-],n,n,n,n,n,x
COC(=O)[C@H](CC(C)C)N(Cc1cn(Cc2ccccc2)nn1)S(=O)(=O)c1ccc(F)cc1Br,n,x,n,x,n,x
O=C(OC12CCCN(C1)/C(=C/c1ccc(Cl)cc1)C2)c1ccc(Cl)cc1 (stereo unspecified),n,x,n,x,n,x
CCOc1ccc(N=Cc2ccc(N(C)C)cc2)c(O)c1,x,x,x,57,x,57
COc1ccc2sc(-c3ccc(N(C)C)cc3)c(C#Cc3cncn3C)c2c1,n,n,n,47.9,n,n
Oc1c(CNc2ccccc2)cc(COCc2ccccc2)c2cccnc12,n,n,19,49,n,n
O=C(CCc1ccccc1)N[C@H]1[C@@H](OC(=O)c2cnccn2)CCC[C@@]12C(=O)N(Cc1ccccc1)c1ccccc12,n,x,n,x,n,x
O=C(NCCc1ccccc1)c1ccc2nc(-c3ccco3)c(-c3ccco3)nc2c1,x,x,x,47.2,x,n
CC(=NNc1ccc2ccccc2n1)c1ccccn1,n,n,n,x,n,x
Cc1cc2ccccc2n1CCNC(=O)COc1ccccc1,n,n,n,49,n,n
COC(=O)c1cn(-c2ccc3c(c2)[C@]2(CC(=O)N(C)C2c2ccccc2)C(=O)N3CC(C)C)nn1 (stereo partly specified),n,x,n,x,n,x
CC(C)N1CCCCC(NC(=O)c2ccc(-c3ccccc3)cc2)C1=O (stereo unspecified),n,x,n,x,n,x
N/C(Cc1cccc2ccccc12)=N\OC(=O)c1ccc2c(c1)OCO2,n,n,n,43,n,n
O=C(CSc1nc2ccccc2o1)NCC1CCCO1 (stereo unspecified),n,n,n,55,n,n
Cc1cc(C)cc(C(=O)Nc2ccc(N3CCCC3)cc2)c1,n,n,n,39.3,n,n
Cc1sc2ncnc(N/N=C/c3ccccc3O)c2c1C,n,n,n,60,n,61
CC(=O)NC(c1ccccc1)c1cc([N+](=O)[O-])c2cccnc2c1O (stereo unspecified),n,n,n,53,n,69
Oc1ccc2ccccc2c1C=Nc1ccccc1Br,n,n,n,n,n,x
CCOc1ccc(NC(=O)c2cc(-c3ccc(Cl)cc3)nc3ccccc23)cc1,n,x,n,x,n,x
SMILES,ABHD4 inh,TCR CD3 inh,SIAE inh,HTRA1 inh,PRMT1 FP inh,HTRA1 inh conf
COc1ccc(NC(=O)c2cc3ccccc3cc2O)cc1,n,n,n,39,n,n
COc1ccc2nc(NN=C(C)c3ccccn3)cc(C)c2c1,n,n,n,55,n,67
[O-][n+]1cccc2c(Br)cc(Br)c(O)c21,n,n,n,71.5,n,40.6
CN(C)c1ccc(NC(=O)c2cccc(C(=O)Nc3ccc(N(C)C)cc3)n2)cc1,n,n,n,44,n,65
COc1ccc2nc(N=NC3=C(O)CC(C)(C)CC3=O)sc2c1,n,n,n,53,n,58
CSc1nc(-c2ccco2)nn1S(=O)(=O)c1ccc(C)cc1,n,n,n,n,n,x
O=C(Nc1ccc(Cl)cc1Cl)c1ccc2c(c1)OCCO2,n,n,n,n,n,x
COc1ccc2cc(CO)n(C)c2c1,n,n,n,41.8,n,n
CCc1ccc(OC2=NS(=O)(=O)c3ccccc32)cc1,n,n,n,n,n,x
COc1cc(/C=C2/C(=O)NN(c3ccc(F)cc3)C2=O)cc(Cl)c1O,n,n,n,n,n,x
S=C(N=Nc1ccccc1)NNc1ccccc1,n,n,n,43,n,43
CCN(CC)C(=O)C1CCN(CC2CC=CCC2)CC1 (stereo unspecified),n,n,n,n,n,x
Cc1ccc2nc(-c3ccccn3)c(NC3CCCC3)n2c1,n,n,n,38,n,38
COc1ccc(CCNC(=O)c2cc3c(C)nn(-c4ccccc4)c3s2)cc1OC,n,x,n,x,n,x
O=Cc1cc(N=Nc2cccc(C(=O)O)c2)ccc1O,n,n,n,n,n,x
CC(=O)NC(c1cccc([N+](=O)[O-])c1)c1ccc2cccnc2c1O (stereo unspecified),n,n,n,37,n,63
COC(=O)C1=C(C(=O)OC)SC(=C2C(=S)C(C)(C)N(C(=O)C3CC3)c3ccccc32)S1,n,n,n,45.0,n,52.2
Cc1ccc2ccc(C(Nc3cccc(C(F)(F)F)c3)c3cccnc3)c(O)c2n1 (stereo unspecified),n,n,n,54,n,61
COC1=CC(=O)c2ccccc2C1=O,x,x,x,n,x,x
O=C(O)/C(=C\c1cccc(F)c1)c1ccc(S(=O)(=O)N2CCCCC2)s1,n,n,n,n,n,x
O=C1CC(c2ccc3c(c2)OCO3)N=C2N(Cc3ccc4c(c3)OCO4)C/C(=C/c3ccccc3)N12 (stereo unspecified),n,x,n,x,n,x
Nc1c(S(=O)(=O)O)cc(NC(=O)c2ccccc2)c2c1C(=O)c1ccccc1C2=O,x,x,x,54.5,x,71.8
O=C(/C=C/c1ccco1)Nc1ccccc1C(=O)O,n,n,n,x,n,x
Cc1c(Cl)cccc1NS(=O)(=O)c1ccc2c(c1)C1C=CCC1C(c1ccc(C(=O)O)cc1)N2 (stereo unspecified),x,x,x,38,x,n
N#CC1=C(N)Oc2ccc3ccccc3c2C1c1cccnc1 (stereo unspecified),n,n,n,n,n,x
SMILES,ABHD4 inh,TCR CD3 inh,SIAE inh,HTRA1 inh,PRMT1 FP inh,HTRA1 inh conf
N#CCC[C@H]1CC[C@]2(CCCN(S(=O)(=O)c3ccccc3)C2)O1,n,x,n,x,n,x
CCN(CC)c1ccc(/C=C2\C(=O)N(c3nnc(C)c(=O)[nH]3)N=C2C)cc1,n,n,n,62.0,n,79.2
O=C(C1CCN(c2cncnc2)CC1)N1CCOCC1,n,x,n,x,n,x
O=[N+]([O-])c1ccc(COc2cccc(CNc3ccc(F)cc3)c2)cc1,n,n,n,n,n,x
COc1ccc(/C=C2/CN(Cc3ccc(OC)cc3OC)C3=N[C@H](c4ccccc4)CC(=O)N32)cc1,n,x,n,x,n,x
O=C1Nc2c(Cl)cc(Cl)cc2C12Nc1ccccc1S2 (stereo unspecified),n,n,n,x,23,x
CC(C)c1ccc(NC(=O)Nc2cc3sccc3n2C)cc1,n,n,n,47,n,n
C=CCN1CCc2c(cc(O)c(O)c2Br)[C@@H](c2ccccc2)C1,n,n,n,50.6,n,67.6
CC1CCCCC1C(=O)N1CCC(Oc2cccnc2)CC1 (stereo unspecified),n,x,n,x,n,x
CCOC(=O)C1=NNC(C(=O)c2ccccc2)C1c1ccc(Cl)cc1 (stereo unspecified),n,n,n,n,n,x
CCn1c(SCC(=O)c2ccc(-c3ccccc3)cc2)nnc1-c1ccccc1OC,n,x,n,x,n,x
COc1ccc(-n2c(SCC(=O)N(CC(C)C)CC(C)C)nnc2-c2ccncc2)cc1,n,x,n,x,n,x
